In ChEMBL document CHEMBL1157028, “Synthesis and anti-inflammatory activity of novel (substituted)benzylidene acetone oxime ether derivatives: molecular modeling study” (Eur J Med Chem, 2010):

Assays:
Rattus norvegicus [1] = assay: Antiinflammatory activity in Wistar rat assessed as inhibition of carrageenan-induced paw edema at equimolar ip dose relative […] diclofenac sodium administered 1 hr before carrageenan challenge measured after 3 hrs relative to control; type: functional
Summary of the method: (§1)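 Wistar rats (100–120 g), 5 per group, were dosed ip either at equimolar […] or at three graded doses to derive ED50. Vehicle-only rats served as controls. After 1 h, 0.05 mL 1% carrageenin in saline (made 24 h earlier) was injected subplantar into the right hind paw and saline into the left. At 3 h, rats were killed and both paws cut and weighed. Right-over-left % weight increase gave % oedema reduction versus control.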

Rattus norvegicus [2] = assay: Antiinflammatory activity in Wistar rat assessed as inhibition of carrageenan-induced paw edema at […], ip administered 1 hr before carrageenan challenge measured after 3 hrs relative to control; type: functional; summary of the method: as §1
Rattus norvegicus [3] = assay: Gastrointestinal toxicity in Wistar rat assessed as length of elongated ulcer at equimolar po dose relative […] diclofenac sodium qd for 5 days measured after 10 hrs last post dose; type: organism-based; conditions: in vivo
Summary of the method: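 Rats, 5 per group, were given oral equimolar doses ([…]) daily for 5 days. They were killed by ether overdose 10 h after the last dose. Stomachs were rinsed with saline, opened along the greater curvature and examined under a ×10 hand lens. Ulcer number and summed ulcer length were recorded per animal, and the mean was taken as ulcer index.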

Rattus norvegicus [4] = assay: Antiinflammatory activity in Wistar rat assessed as inhibition of carrageenan-induced paw edema at 30 mg/kg, ip administered 1 hr before carrageenan challenge measured after 3 hrs relative to control; type: functional; conditions: route intraperitoneal; summary of the method: as §1
Rattus norvegicus [5] = assay: Antiinflammatory activity in Wistar rat assessed as inhibition of carrageenan-induced paw edema at 50 mg/kg, ip administered 1 hr before carrageenan challenge measured after 3 hrs relative to control; type: functional; conditions: route intraperitoneal; summary of the method: as §1
Mus musculus [6] = assay: Analgesic activity in Swiss albino mouse assessed as inhibition of acetic acid-induced writhing at 50 mg/kg, po administered 2 hrs before acetic acid challenge measured after 20 mins relative to control; type: functional
Summary of the method: (§2)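 Swiss albino mice of either sex (20–25 g), in groups of 6, were housed at 22 ± 2 °C on a 12 h light/dark cycle. Drug was given orally and vehicle alone to negative controls. After 2 h, 0.2 mL 3% acetic acid was injected ip. Writhes were counted over 20 min, and % reduction in writhe number versus the control group was calculated.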

Rattus norvegicus [7] = assay: Antiinflammatory activity in Wistar rat assessed as inhibition of carrageenan-induced paw edema at 75 mg/kg, ip administered 1 hr before carrageenan challenge measured after 3 hrs relative to control; type: functional; conditions: route intraperitoneal; summary of the method: as §1
Rattus norvegicus [8] = assay: Antiinflammatory activity in ip dosed Wistar rat assessed as inhibition of carrageenan-induced paw edema administered 1 hr before carrageenan challenge measured after 3 hrs relative to control; type: functional; summary of the method: as §1
Mus musculus [9] = assay: Analgesic activity in Swiss albino mouse assessed as inhibition of acetic acid-induced writhing at 45 mg/kg, po administered 2 hrs before acetic acid challenge measured after 20 mins relative to control; type: functional; summary of the method: as §2
[10] = Therapeutic index, ED50 for antiinflammatory activity to LD50 for acute toxicity in Wistar rat; conditions: read-out: TI
Mus musculus [11] = assay: Analgesic activity in Swiss albino mouse assessed as inhibition of acetic acid-induced writhing at 100 mg/kg, po administered 2 hrs before acetic acid challenge measured after 20 mins relative to control; type: functional; summary of the method: as §2
Rattus norvegicus [12] = assay: Antiinflammatory activity in Wistar rat assessed as inhibition of carrageenan-induced paw edema at 45 mg/kg, ip administered 1 hr before carrageenan challenge measured after 3 hrs relative to control; type: functional; conditions: route intraperitoneal; summary of the method: as §1
[13] = Acute toxicity in ip dosed Wistar rat assessed as mortality after 24 hrs; type: organism-based; conditions: in vivo
Rattus norvegicus [14] = assay: Antiinflammatory activity in Wistar rat assessed as inhibition of carrageenan-induced paw edema at 37 mg/kg, ip administered 1 hr before carrageenan challenge measured after 3 hrs relative to control; type: functional; conditions: route intraperitoneal; summary of the method: as §1
Mus musculus [15] = assay: Analgesic activity in Swiss albino mouse assessed as inhibition of acetic acid-induced writhing at 37 mg/kg, po administered 2 hrs before acetic acid challenge measured after 20 mins relative to control; type: functional; summary of the method: as §2

## CC(/C=C/c1ccc(Cl)cc1)=N\OC(C)C(=O)NN (centres undefined)
Rattus norvegicus [1]
  inhibition (INH): 43.49%

## CCOC(=O)C(C)O/N=C(C)/C=C/c1ccc(OC)cc1 (centres undefined)
Rattus norvegicus [1]
  inhibition (INH): 21.66%

## CC(/C=C/c1ccc(Cl)cc1)=N\OCC(=O)Nc1ccccc1
Rattus norvegicus [1]
  inhibition (INH): 29.45%

## CC(/C=C/c1ccccc1)=N\OCC(=O)NN
Rattus norvegicus [1]
  inhibition (INH): 29.01%

## COc1ccc(NC(=O)CO/N=C(C)/C=C/c2ccccc2)cc1
Rattus norvegicus [1]
  inhibition (INH): 49.64%

## COc1ccc(/C=C/C(C)=N/OCC(=O)Nc2ccc(Cl)cc2)cc1
Rattus norvegicus [1]
  inhibition (INH): 43.32%

## COc1ccc(/C=C/C(C)=N/OC(C)C(=O)O)cc1 (centres undefined)
Rattus norvegicus [1]
  inhibition (INH): 45.38%

## CC(/C=C/c1ccc(Cl)cc1)=N\OCC(=O)NN
Rattus norvegicus [1]
  inhibition (INH): 21.76%

## CC(/C=C/c1ccccc1)=N\OCC(=O)NC(C)C
Rattus norvegicus [1]
  inhibition (INH): 30.93%

## O=C([O-])Cc1ccccc1Nc1c(Cl)cccc1Cl.[Na+] [DICLOFENAC SODIUM]
Rattus norvegicus [2]
  inhibition (INH): 72.13%
Rattus norvegicus [3]
  Activity: 7.9 mm
Rattus norvegicus [4]
  inhibition in vivo at 30 mg/kg: 46%
Rattus norvegicus [5]
  inhibition in vivo at 50 mg/kg: 72.1%
Mus musculus [6]
  inhibition in vivo at 50 mg/kg: 71.1%
Rattus norvegicus [7]
  inhibition in vivo at 75 mg/kg: 80.2%
Rattus norvegicus [8]
  ED50: 30.6 mg/kg

## COc1ccc(/C=C/C(C)=N/OCC(=O)O)cc1
Rattus norvegicus [1]
  inhibition (INH): 7.35%

## CC(/C=C/c1ccc(Cl)cc1)=N\OC(C)C(=O)NC(C)C (centres undefined)
Rattus norvegicus [1]
  inhibition (INH): 42.84%

## CC(/C=C/c1ccccc1)=N\OC(C)C(=O)NN (centres undefined)
Rattus norvegicus [1]
  inhibition (INH): 56.27%

## CC(/C=C/c1ccc(Cl)cc1)=N\OCC(=O)NC(C)C
Rattus norvegicus [1]
  inhibition (INH): 28.49%

## COc1ccc(/C=C/C(C)=N/OC(C)C(N)=O)cc1 (centres undefined)
Rattus norvegicus [1]
  inhibition (INH): 58.53%

## COc1ccc(/C=C/C(C)=N/OCC(=O)Nc2ccc(OC)cc2)cc1
Rattus norvegicus [1]
  inhibition (INH): 37.25%

## CC(/C=C/c1ccccc1)=N\OCC(=O)Nc1ccccc1
Rattus norvegicus [1]
  inhibition (INH): 35.43%

## CC(/C=C/c1ccc(Cl)cc1)=N\OCC(=O)O
Rattus norvegicus [1]
  inhibition (INH): 50.57%

## CCOC(=O)C(C)O/N=C(C)/C=C/c1ccc(Cl)cc1 (centres undefined)
Rattus norvegicus [1]
  inhibition (INH): 44.52%

## COc1ccc(/C=C/C(C)=N/OCC(=O)NC(C)C)cc1
Rattus norvegicus [1]
  inhibition (INH): 41.68%

## COc1ccc(/C=C/C(C)=N/OCC(N)=O)cc1
Rattus norvegicus [1]
  inhibition (INH): 38.21%

## CC(/C=C/c1ccccc1)=N\OCC(=O)Nc1ccc(Cl)cc1
Rattus norvegicus [1]
  inhibition (INH): 28.66%

## CC(/C=C/c1ccccc1)=N\OC(C)C(=O)NC(C)C (centres undefined)
Rattus norvegicus [1]
  inhibition (INH): 37.38%

## COc1ccc(/C=C/C(C)=N/OC(C)C(=O)NN)cc1 (centres undefined)
Rattus norvegicus [1]
  inhibition (INH): 38.76%

## CC(/C=C/c1ccccc1)=N\OCC(N)=O
Rattus norvegicus [1]
  inhibition (INH): 49.71%

## COc1ccc(/C=C/C(C)=N/OCC(=O)NN)cc1
Rattus norvegicus [1]
  inhibition (INH): 24.44%

## CC(/C=C/c1ccccc1)=N\OCC(=O)O
Rattus norvegicus [1]
  inhibition (INH): 45.62%

## CC(/C=C/c1ccc(Cl)cc1)=N\OC(C)C(=O)O (centres undefined)
Mus musculus [9]
  inhibition in vivo at 45 mg/kg: 20.3%
Rattus norvegicus [3]
  Activity: 8.1 mm
Rattus norvegicus [4]
  inhibition in vivo at 30 mg/kg: 45.1%
[10]
  selectivity ratio: 24.9
Mus musculus [11]
  inhibition in vivo at 100 mg/kg: 39.1%
Rattus norvegicus [12]
  inhibition in vivo at 45 mg/kg: 66.7%
Rattus norvegicus [7]
  inhibition in vivo at 75 mg/kg: 75.2%
Rattus norvegicus [1]
  inhibition (INH): 66.7%
Rattus norvegicus [8]
  ED50: 29.9 mg/kg
[13]
  LD50 at 24 h: 745 mg/kg

## CC(/C=C/c1ccccc1)=N\OC(C)C(=O)O (centres undefined)
Rattus norvegicus [1]
  inhibition (INH): 40.85%

## COc1ccc(/C=C/C(C)=N/OCC(=O)Nc2ccccc2)cc1
Rattus norvegicus [1]
  inhibition (INH): 42.91%

## CCOC(=O)CO/N=C(C)/C=C/c1ccc(OC)cc1
Rattus norvegicus [1]
  inhibition (INH): 22.14%

## CCOC(=O)CO/N=C(C)/C=C/c1ccccc1
Rattus norvegicus [1]
  inhibition (INH): 29.76%

## COc1ccc(NC(=O)CO/N=C(C)/C=C/c2ccc(Cl)cc2)cc1
Rattus norvegicus [1]
  inhibition (INH): 48.16%

## CC(/C=C/c1ccc(Cl)cc1)=N\OC(C)C(N)=O (centres undefined)
Rattus norvegicus [1]
  inhibition (INH): 57.54%

## CC(/C=C/c1ccccc1)=N\OC(C)C(N)=O (centres undefined)
Rattus norvegicus [3]
  Activity: 0.3 mm
Rattus norvegicus [4]
  inhibition in vivo at 30 mg/kg: 37.7%
[10]
  selectivity ratio: 20.1
Mus musculus [11]
  inhibition in vivo at 100 mg/kg: 82.5%
Rattus norvegicus [14]
  inhibition in vivo at 37 mg/kg: 63.2%
Rattus norvegicus [7]
  inhibition in vivo at 75 mg/kg: 69.1%
Rattus norvegicus [1]
  inhibition (INH): 63.23%
Rattus norvegicus [8]
  ED50: 34.3 mg/kg
[13]
  LD50 at 24 h: 745 mg/kg
Mus musculus [15]
  inhibition in vivo at 37 mg/kg: 53.6%

## CCOC(=O)CO/N=C(C)/C=C/c1ccc(Cl)cc1
Rattus norvegicus [1]
  inhibition (INH): 26.23%

## COc1ccc(/C=C/C(C)=N/OC(C)C(=O)NC(C)C)cc1 (centres undefined)
Rattus norvegicus [1]
  inhibition (INH): 27.53%

## CC(/C=C/c1ccc(Cl)cc1)=N\OCC(=O)Nc1ccc(Cl)cc1
Rattus norvegicus [1]
  inhibition (INH): 40.89%

## CC(/C=C/c1ccc(Cl)cc1)=N\OCC(N)=O
Rattus norvegicus [1]
  inhibition (INH): 50.77%

## CCOC(=O)C(C)O/N=C(C)/C=C/c1ccccc1 (centres undefined)
Rattus norvegicus [1]
  inhibition (INH): 33.2%
